In ChEMBL document CHEMBL3525976, “An unusual metabolic pathway of sipoglitazar, a novel antidiabetic agent: cytochrome P450-catalyzed oxidation of sipoglitazar acyl glucuronide” (Drug Metab Dispos, 2012):

Assays:
[1] = tested on: Plasma; experiment: Stability of the compound in human plasma assessed as formation of sipoglitazar at 10 uM up to 4 hrs; assay type: ADME, cell-free
In short: (§1)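 [14C]glucuronide isomer (G1 or G2) at 10 μmol/L final, incubated at 37°C in 50 mmol/L potassium phosphate buffer (pH 7.4), acetate buffer (pH 4.4), rat bile or human plasma. Samples taken at 0, 5, 30 min and 1, 2, 4 h (G1) or 0, 1, 2, 4 h (G2). Reaction stopped with equal-volume acetonitrile and centrifuged. Supernatant analysed by radio-HPLC. Each species reported as % of total radioactivity.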

[2] = Chemical stability of the compound in acetate buffer at pH 4.4 at 10 uM up to 4 hrs; assay type: physicochemical; conditions: pH 4.4, 4 h; in short: as §1
[3] = Drug metabolism in human hepatic microsomes assessed as formation of sipoglitazar at 10 uM after 10 mins by HPLC analysis in presence of NADPH; assay type: ADME, Liver, Microsome
In short: (§2)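 Human liver microsomes (1 mg protein/mL), 10 μmol/L [14C]glucuronide isomer, 5 mmol/L MgCl2, with or without NADPH-generating system (5 mmol/L G6P, 0.5 mmol/L β-NADP+, 1.5 U/mL G6PDH) in 50 mmol/L KPB. Incubated 37°C, 10 min. Acetonitrile quench, then radio-HPLC.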

[4] = Drug level in human hepatic microsomes treated with 100 uM of [14C]Sipoglitazar after 4 hrs by HPLC analysis in presence of UDPGA; assay type: ADME, Liver
In short: (§3)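 Preparative glucuronidation: [14C]sipoglitazar 100 μmol/L with human liver microsomes (2 mg protein/mL) and UDPGA 5 mmol/L, 37°C, 4 h. Supernatant concentrated under nitrogen, then separated by radio-HPLC on ODS columns at 40°C or 4°C with acetonitrile/water/TFA gradient to resolve the glucuronide isomers.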

[5] = Chemical stability of the compound in potassium phosphate buffer at pH 7.4 assessed as formation of sipoglitazar at 10 uM up to 4 hrs; assay type: physicochemical; conditions: pH 7.4, 4 h; in short: as §1
[6] = Stability of the compound in rat bile assessed as formation of sipoglitazar at 10 uM up to 4 hrs; assay type: ADME, tissue-based; in short: as §1
[7] = biological target: T1, Cytochrome P450 2B6 (Homo sapiens, UniProt P20813); experiment: Drug metabolism in […] assessed as CYP2B6-mediated formation of 3-(3-hydroxy-1-{4-[(2-phenyl-1,3-thiazol-4-yl)methoxy]benzyl}-1H-pyrazol-4-yl)propanoic acid at 10 uM after 15 mins by HPLC analysis in presence of NADPH; conditions: 0.25 h
T1 sequence (P20813 whole entry): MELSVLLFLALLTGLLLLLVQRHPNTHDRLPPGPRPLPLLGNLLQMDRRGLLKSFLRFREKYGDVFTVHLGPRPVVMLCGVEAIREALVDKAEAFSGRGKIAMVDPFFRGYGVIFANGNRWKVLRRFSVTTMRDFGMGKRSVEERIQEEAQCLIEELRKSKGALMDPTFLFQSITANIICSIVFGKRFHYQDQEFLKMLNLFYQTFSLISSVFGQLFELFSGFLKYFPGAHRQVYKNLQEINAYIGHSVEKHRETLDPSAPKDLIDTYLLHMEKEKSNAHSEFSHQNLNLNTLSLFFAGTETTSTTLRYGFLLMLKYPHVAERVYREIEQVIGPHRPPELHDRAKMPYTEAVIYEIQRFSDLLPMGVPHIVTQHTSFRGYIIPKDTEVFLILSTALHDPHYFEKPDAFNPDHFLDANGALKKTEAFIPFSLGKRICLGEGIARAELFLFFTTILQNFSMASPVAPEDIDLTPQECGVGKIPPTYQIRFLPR
In short: (§4)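 Recombinant CYP-expressing microsomes (80 pmol P450/mL) with 10 μmol/L [14C]glucuronide substrate, 5 mmol/L MgCl2 and NADPH-generating system (5 mmol/L glucose-6-phosphate, 0.5 mmol/L β-NADP+, 1.5 U/mL G6PDH) in 50 mmol/L KPB or Tris-HCl pH 7.4. Incubated 37°C, 15 min. Deethylated product quantified by radio-HPLC. Means of duplicates.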

[8] = biological target: T2, Cytochrome P450 2C8 (Homo sapiens, UniProt P10632); experiment: Drug metabolism in […] assessed as CYP2C8-mediated formation of 3-(3-hydroxy-1-{4-[(2-phenyl-1,3-thiazol-4-yl)methoxy]benzyl}-1H-pyrazol-4-yl)propanoic acid at 10 uM after 15 mins by HPLC analysis in presence of NADPH; conditions: 0.25 h; in short: as §4
T2 sequence (P10632 whole entry): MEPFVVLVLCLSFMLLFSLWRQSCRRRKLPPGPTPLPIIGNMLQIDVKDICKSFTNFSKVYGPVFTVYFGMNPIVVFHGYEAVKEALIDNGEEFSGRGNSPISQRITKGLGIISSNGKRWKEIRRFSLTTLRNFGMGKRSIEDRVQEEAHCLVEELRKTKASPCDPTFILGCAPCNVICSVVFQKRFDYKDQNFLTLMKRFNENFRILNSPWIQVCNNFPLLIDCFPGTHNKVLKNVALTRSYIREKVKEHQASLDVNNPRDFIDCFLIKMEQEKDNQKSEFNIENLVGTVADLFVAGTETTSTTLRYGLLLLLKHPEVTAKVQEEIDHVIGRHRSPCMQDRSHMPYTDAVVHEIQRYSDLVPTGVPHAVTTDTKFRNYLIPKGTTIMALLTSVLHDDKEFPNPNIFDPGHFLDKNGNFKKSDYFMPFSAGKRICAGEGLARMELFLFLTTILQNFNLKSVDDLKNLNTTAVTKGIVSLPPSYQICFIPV

[9] = tested on: Plasma; experiment: Stability of the compound in human plasma assessed as formation of alpha-2-O-acyl glucuronide conjugate of sipoglitazar at 10 uM up to 4 hrs; assay type: ADME, cell-free; in short: as §1
[10] = Chemical stability of the compound in potassium phosphate buffer at pH 7.4 assessed as formation of alpha-2-O-acyl glucuronide conjugate of sipoglitazar at 10 uM up to 4 hrs; assay type: physicochemical; conditions: pH 7.4, 4 h; in short: as §1
[11] = Stability of the compound in rat bile assessed as formation of alpha-2-O-acyl glucuronide conjugate of sipoglitazar at 10 uM up to 4 hrs; assay type: ADME, tissue-based; in short: as §1
[12] = biological target: Cytochrome P450 2E1 (Homo sapiens, UniProt P05181); experiment: Drug metabolism in […] assessed as CYP2E1-mediated formation of 3-(3-hydroxy-1-{4-[(2-phenyl-1,3-thiazol-4-yl)methoxy]benzyl}-1H-pyrazol-4-yl)propanoic acid at 10 uM after 15 mins by HPLC analysis in presence of NADPH; conditions: 0.25 h; in short: as §4
Chain of Cytochrome P450 2E1 (P05181 whole entry): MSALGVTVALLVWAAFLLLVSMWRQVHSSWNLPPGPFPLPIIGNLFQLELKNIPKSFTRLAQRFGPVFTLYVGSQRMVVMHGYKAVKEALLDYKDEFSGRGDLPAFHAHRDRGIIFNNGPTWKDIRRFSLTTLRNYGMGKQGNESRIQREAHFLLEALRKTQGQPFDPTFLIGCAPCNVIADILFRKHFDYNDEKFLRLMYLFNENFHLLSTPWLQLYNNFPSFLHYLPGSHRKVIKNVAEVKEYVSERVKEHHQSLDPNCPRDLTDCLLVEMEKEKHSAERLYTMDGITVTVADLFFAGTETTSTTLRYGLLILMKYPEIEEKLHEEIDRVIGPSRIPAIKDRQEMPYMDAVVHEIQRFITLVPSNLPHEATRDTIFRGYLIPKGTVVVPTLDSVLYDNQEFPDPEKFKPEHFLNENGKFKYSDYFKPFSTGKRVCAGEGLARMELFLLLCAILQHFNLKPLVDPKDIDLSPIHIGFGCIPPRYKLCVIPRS

[13] = Drug metabolism in human hepatic microsomes assessed as formation of 3-(3-hydroxy-1-{4-[(2-phenyl-1,3-thiazol-4-yl)methoxy]benzyl}-1H-pyrazol-4-yl)propanoic acid at 10 uM after 10 mins by HPLC analysis in presence of NADPH; assay type: ADME, Liver, Microsome; in short: as §2
[14] = Drug level in human hepatic microsomes treated with 10 uM of [14C]Sipoglitazar after 6 hrs by LC-MS and LC-MS/MS analysis in presence of UDPGA; assay type: ADME, Liver
[15] = Drug level in human hepatic microsomes treated with 10 uM of [14C]Sipoglitazar after 6 hrs by LC-MS and LC-MS/MS analysis in presence of NADPH; assay type: ADME, Liver
[16] = tested on: Hepatocyte; experiment: Drug level in cryopreserved primary human hepatocytes treated with 10 uM of [14C]Sipoglitazar after 6 hrs by LC-MS and LC-MS/MS analysis; assay type: ADME, cell-based
In short: (§5)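 Cryopreserved human hepatocytes suspended in DMEM at 3 x 10⁵ viable cells/well with 10 μmol/L [14C]sipoglitazar, 37°C, 6 h. Stopped with acetonitrile and centrifuged; supernatant run on radio-HPLC (ODS column, acetonitrile/water/TFA gradient). Metabolites expressed as % of total radioactivity. Means of duplicates.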

[17] = Drug level in human hepatic microsomes treated with 10 uM of [14C]Sipoglitazar after 6 hrs by LC-MS and LC-MS/MS analysis in presence of NADPH and UDPGA; assay type: ADME, Liver
[18] = Drug metabolism in human hepatic microsomes assessed as formation of 3-(3-hydroxy-1-{4-[(2-phenyl-1,3-thiazol-4-yl)methoxy]benzyl}-1H-pyrazol-4-yl)propanoic acid at 10 uM after 1 hr by LC-MS and LC-MS/MS analysis in presence of NADPH
[19] = Drug metabolism in human hepatic microsomes assessed as formation of beta-1-O-acyl glucuronide conjugate of sipoglitazar at 100 uM after 4 hrs by HPLC analysis in presence of UDPGA; assay type: ADME, Liver, Microsome; in short: as §3
[20] = Drug metabolism in human hepatic microsomes assessed as formation of 3-(3-hydroxy-1-{4-[(2-phenyl-1,3-thiazol-4-yl)methoxy]benzyl}-1H-pyrazol-4-yl)propanoic acid at 10 uM after 6 hrs by LC-MS and LC-MS/MS analysis in presence of NADPH and UDPGA; assay type: ADME, Liver, Microsome
[21] = Drug metabolism in cryopreserved primary human hepatocytes assessed as formation of 3-(3-hydroxy-1-{4-[(2-phenyl-1,3-thiazol-4-yl)methoxy]benzyl}-1H-pyrazol-4-yl)propanoic acid at 10 uM after 6 hrs by LC-MS and LC-MS/MS analysis; assay type: ADME, cell-based, Hepatocyte; in short: as §5
[22] = Drug metabolism in human hepatic microsomes assessed as formation of 3-[3-ethoxy-1-(4-hydroxybenzyl)-1H-pyrazol-4-yl]propanoic acid] at 10 uM after 1 hr by LC-MS and LC-MS/MS analysis in presence of NADPH
[23] = Drug metabolism in human hepatic microsomes assessed as elimination of compound at 10 uM after 30 mins by LC-MS and LC-MS/MS analysis in presence of gemfibrozil and UDPGA; assay type: ADME, Liver, Microsome; conditions: 0.5 h
In short: (§6)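 Human liver microsomes (0.5 mg protein/mL), 10 μmol/L [14C]sipoglitazar, 5 mmol/L MgCl2, alamethicin 50 μg/mL and UDPGA 5 mmol/L, with or without NADPH-generating system. Gemfibrozil added at 0, 10, 30, 100 or 300 μmol/L final, in 50 mmol/L KPB pH 7.4. Incubated 37°C, 30 min. Acetonitrile quench, then radio-HPLC.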

[24] = Drug metabolism in cryopreserved primary human hepatocytes assessed as formation of 3-[3-ethoxy-1-(4-hydroxybenzyl)-1H-pyrazol-4-yl]propanoic acid] at 10 uM after 6 hrs by LC-MS and LC-MS/MS analysis; assay type: ADME, cell-based, Hepatocyte; in short: as §5
[25] = Drug metabolism in human hepatic microsomes assessed as formation of 3-[3-ethoxy-1-(4-hydroxybenzyl)-1H-pyrazol-4-yl]propanoic acid] at 10 uM after 6 hrs by LC-MS and LC-MS/MS analysis in presence of NADPH and UDPGA; assay type: ADME, Liver, Microsome
[26] = Drug metabolism in human hepatic microsomes assessed as beta-1-O-acyl glucuronide conjugate of sipoglitazar formation at 10 uM after 30 mins by LC-MS and LC-MS/MS analysis in presence of gemfibrozil and UDPGA; assay type: ADME, Liver, Microsome; conditions: 0.5 h; in short: as §6
[27] = Drug metabolism in human hepatic microsomes assessed as formation of 3-[3-ethoxy-1-(4-hydroxybenzyl)-1H-pyrazol-4-yl]propanoic acid] at 10 uM after 30 mins by LC-MS and LC-MS/MS analysis in presence of gemfibrozil, NADPH and UDPGA; assay type: ADME, Liver, Microsome; conditions: 0.5 h; in short: as §6
[28] = Drug metabolism in human hepatic microsomes assessed as formation of 3-(3-hydroxy-1-{4-[(2-phenyl-1,3-thiazol-4-yl)methoxy]benzyl}-1H-pyrazol-4-yl)propanoic acid at 10 uM after 30 mins by LC-MS and LC-MS/MS analysis in presence of gemfibrozil, NADPH and UDPGA; assay type: ADME, Liver, Microsome; conditions: 0.5 h; in short: as §6
[29] = Drug metabolism in human hepatic microsomes assessed as formation of alpha-2-O-acyl glucuronide conjugate of sipoglitazar at 100 uM after 4 hrs by HPLC analysis in presence of UDPGA; assay type: ADME, Liver, Microsome; in short: as §3
[30] = Drug metabolism in human hepatic microsomes assessed as elimination of compound at 10 uM after 30 mins by LC-MS and LC-MS/MS analysis in presence of gemfibrozil, NADPH and UDPGA; assay type: ADME, Liver, Microsome; conditions: 0.5 h; in short: as §6

Stability [1]	Stability [2]	Drug metabolism [3]	Drug metabolism [4]	Stability [5]	Stability [6]	Drug metabolism [14]	Drug metabolism [15]	Drug metabolism [16]	Drug metabolism [17]	Structure (SMILES)	further results
Unstable	Stable	metabolite_detected	metabolite_detected	Unstable	Unstable	–	–	–	–	CCOc1nn(Cc2ccc(OCc3csc(-c4ccccc4)n3)cc2)cc1CCC(=O)O[C@@H]1O[C@H](C(=O)O)[C@@H](O)[C@H](O)[C@H]1O	Drug metabolism [7]: metabolite_not_detected; Drug metabolism [8]: metabolite_detected; Stability [9]: Unstable; Stability [10]: Unstable; Stability [11]: Unstable; Drug metabolism [12]: metabolite_not_detected; Drug metabolism [13]: metabolite_detected
–	–	–	–	–	–	metabolite_detected	metabolite_detected	metabolite_detected	metabolite_detected	O=C(O)CCc1cn(Cc2ccc(OCc3csc(-c4ccccc4)n3)cc2)nc1O	–

Second part, the molecule before the results:

Structure (SMILES)	Stability [1]	Stability [2]	Drug metabolism [3]	Drug metabolism [4]	Stability [5]	Stability [6]	Drug metabolism [14]	Drug metabolism [15]	Drug metabolism [16]	Drug metabolism [17]	further results
CCOc1nn(Cc2ccc(OCc3csc(-c4ccccc4)n3)cc2)cc1CCC(=O)O[C@@H]1[C@@H](O)[C@H](O)[C@@H](C(=O)O)O[C@@H]1O	Unstable	Stable	metabolite_detected	metabolite_detected	Unstable	Unstable	–	–	–	–	–
CCOc1nn(Cc2ccc(O)cc2)cc1CCC(=O)O	–	–	–	–	–	–	metabolite_detected	metabolite_detected	metabolite_detected	metabolite_detected	–
CCOc1nn(Cc2ccc(OCc3csc(-c4ccccc4)n3)cc2)cc1CCC(=O)O [SIPOGLITAZAR]	–	–	–	–	–	–	–	–	–	–	Drug metabolism [18]: metabolite_detected; Drug metabolism [19]: metabolite_detected; Drug metabolism [20]: metabolite_detected; Drug metabolism [21]: metabolite_detected; Drug metabolism [22]: metabolite_detected; Drug metabolism [23]: metabolite_not_detected; Drug metabolism [24]: metabolite_detected; Drug metabolism [25]: metabolite_detected; Drug metabolism [26]: metabolite_not_detected; Drug metabolism [27]: metabolite_not_detected; Drug metabolism [28]: metabolite_not_detected; Drug metabolism [29]: metabolite_detected; Drug metabolism [30]: metabolite_not_detected
